Assay results published in ChEMBL document CHEMBL1156799, “Synthesis and biological evaluation of N-hydroxyphenylacrylamides and N-hydroxypyridin-2-ylacrylamides as novel histone deacetylase inhibitors” (J Med Chem, 2010).

How the values were obtained:
[1] = Metabolic stability in mouse hepatic microsomes at 1 uM after 30 mins at 37 degC; conditions: liver microsomes
[2] = Metabolic stability in human hepatic microsomes at 1 uM after 30 mins at 37 degC; assay type: ADME; conditions: liver microsomes, read-out: Stability
In short: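 Compound at 1 μM preincubated 10 min at 37 °C in potassium phosphate buffer pH 7.4 with 0.5 mg/mL human or mouse hepatic microsomes; NADP/G6P/G6P-DH cofactor mix added; samples at 0 and 30 min analysed by LC-MS/MS (MRM, verapamil internal standard); % remaining = area 30 min/area 0 min × 100.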

[3] = Metabolic stability in mouse liver microsomes assessed as half life; assay type: ADME, Microsome
[4] = Clearance in CD1 mouse at 5 mg/kg, iv; conditions: in vivo
Mus musculus [5] = experiment: Volume of distribution at steady state in CD1 mouse at 5 mg/kg, iv; conditions: in vivo
[6] = AUC (0 to infinity) in CD1 mouse at 5 mg/kg, iv; assay type: ADME, organism-based; set-up: time infinity, dose 5 mg/kg, route intravenous; conditions: plasma
[7] = Oral bioavailability in CD1 mouse at 15 mg/kg; assay type: ADME, organism-based; conditions: in vivo
In short: (§1)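 Mice dosed orally by gavage at 15 mg/kg, compound in water at 3 mg/mL of the base; iv comparison dose 5 mg/kg in normal saline; 27-30 animals per group; plasma from serial blood samples, protein-precipitated, kept at -80 °C, quantified by LC/MS/MS.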

[8] = Half life in CD1 mouse at 15 mg/kg, po; assay type: ADME, organism-based; set-up: dose 15 mg/kg, route oral; conditions: in vivo
In short: as §1

[9] = AUC (0 to 24 hrs) in CD1 mouse at 5 mg/kg, iv; assay type: ADME, organism-based; set-up: time < 24 hr, dose 5 mg/kg, route intravenous; conditions: plasma
In short: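 Mice given single iv dose of 5 mg/kg, compound in normal saline at 1 mg/mL as rapid bolus; 27-30 animals per group; blood sampled at several times after dosing, plasma separated by centrifugation, proteins precipitated, stored -80 °C, analysed by LC/MS/MS (ESI).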

in vitro = conditions: human, liver microsomes
Mus musculus [10] = organism: Mus musculus; experiment: Hepatic blood flow in mouse; assay type: ADME, organism-based, Liver

Structure (SMILES): CN1CCN(Cc2ccc(C(=O)/C=C/c3ccc(/C=C/C(=O)NO)cc3)cc2)CC1
- remaining at 0.5 h, 1 µM [1]: 17%
- remaining at 0.5 h, 1 µM [2]: 61%

Structure (SMILES): O=C(/C=C/c1ccc2c(c1)nc(CCc1ccccc1)n2CCN1CCCC1)NO
- half-life [3]: 0.05 h

Structure (SMILES): CN1CCN(Cc2cccc(C(=O)/C=C/c3cccc(/C=C/C(=O)NO)c3)c2)CC1
- remaining at 0.5 h, 1 µM [1]: 25%
- remaining at 0.5 h, 1 µM [2]: 39%

Structure (SMILES): CN1CCN(c2ccccc2C(=O)/C=C/c2cccc(/C=C/C(=O)NO)c2)CC1
- remaining at 0.5 h, 1 µM [1]: 44%
- remaining at 0.5 h, 1 µM [2]: 62%

Structure (SMILES): CN1CCN(c2ccccc2C(=O)/C=C/c2cccc(/C=C/C(=O)NO)n2)CC1
- clearance [4]: 44 mL/min/kg
- Vdss (Mus musculus [5]): 13.9 L/kg
- AUC(0-inf) [6]: 1900 ng·h/mL
- remaining at 0.5 h, 1 µM [1]: 57%
- remaining at 0.5 h, 1 µM [2]: 58%
- bioavailability [7]: 2.9%
- half-life [8]: 8.6 h

Structure (SMILES): CN1CCN(c2ccc(C(=O)/C=C/c3cccc(/C=C/C(=O)NO)n3)cc2)CC1
- remaining at 0.5 h, 1 µM [1]: 19%
- remaining at 0.5 h, 1 µM [2]: 35%

Structure (SMILES): O=C(/C=C/c1ccc(/C=C/C(=O)c2ccccc2)cc1)NO
- remaining at 0.5 h, 1 µM [1]: 2%
- remaining at 0.5 h, 1 µM [2]: 5%

Structure (SMILES): CN1CCN(c2cccc(C(=O)/C=C/c3ccc(/C=C/C(=O)NO)cc3)c2)CC1
- remaining at 0.5 h, 1 µM [1]: 6.2%
- remaining at 0.5 h, 1 µM [2]: 44%

Structure (SMILES): Cc1[nH]c2ccccc2c1CCNCc1ccc(/C=C/C(=O)NO)cc1 [PANOBINOSTAT]
- clearance [4]: 305 mL/min/kg
- Vdss (Mus musculus [5]): 15.1 L/kg
- AUC(0-inf) [6]: 273 ng·h/mL
- bioavailability [7]: 4.6%
- half-life [8]: 1.37 h

Structure (SMILES): CN1CCN(Cc2ccc(C(=O)/C=C/c3ccc(/C=C/C(=O)NO)nc3)cc2)CC1
- clearance [4]: 79.2 mL/min/kg
- Vdss (Mus musculus [5]): 31.9 L/kg
- AUC(0-inf) [6]: 1050 ng·h/mL
- remaining at 0.5 h, 1 µM [1]: 56%
- remaining at 0.5 h, 1 µM [2]: 47%
- bioavailability [7]: 5.5%
- half-life [8]: 9.7 h

Structure (SMILES): CN1CCN(Cc2ccccc2C(=O)/C=C/c2cccc(/C=C/C(=O)NO)c2)CC1
- clearance [4]: 98 mL/min/kg
- Vdss (Mus musculus [5]): 20.1 L/kg
- AUC(0-inf) [6]: 849 ng·h/mL
- remaining at 0.5 h, 1 µM [1]: 35%
- remaining at 0.5 h, 1 µM [2]: 62%
- bioavailability [7]: 3.1%
- half-life [8]: 8.27 h

Structure (SMILES): CN1CCN(Cc2ccc(C(=O)/C=C/c3cccc(/C=C/C(=O)NO)c3)cc2)CC1
- remaining at 0.5 h, 1 µM [1]: 33%
- remaining at 0.5 h, 1 µM [2]: 44%

Structure (SMILES): CN1CCN(Cc2cccc(C(=O)/C=C/c3ccc(/C=C/C(=O)NO)nc3)c2)CC1
- clearance [4]: 113 mL/min/kg
- Vdss (Mus musculus [5]): 28.4 L/kg
- AUC(0-inf) [6]: 736 ng·h/mL
- remaining at 0.5 h, 1 µM [1]: 46%
- remaining at 0.5 h, 1 µM [2]: 32%
- bioavailability [7]: 3.9%
- half-life [8]: 6.7 h

Structure (SMILES): O=C(/C=C/c1cccc(/C=C/C(=O)c2ccccc2)c1)NO
- remaining at 0.5 h, 1 µM [1]: 6%
- remaining at 0.5 h, 1 µM [2]: 9%

Structure (SMILES): CN1CCN(Cc2ccccc2C(=O)/C=C/c2cccc(/C=C/C(=O)NO)n2)CC1
- remaining at 0.5 h, 1 µM [1]: 40%
- remaining at 0.5 h, 1 µM [2]: 67%

Structure (SMILES): CN1CCN(Cc2ccc(C(=O)/C=C/c3cccc(/C=C/C(=O)NO)n3)cc2)CC1
- clearance [4]: 29.2 mL/min/kg
- Vdss (Mus musculus [5]): 16.07 L/kg
- remaining at 0.5 h, 1 µM [1]: 46%
- remaining at 0.5 h, 1 µM [2]: 51%
- bioavailability [7]: 2.6%
- half-life [8]: 7.3 h
- AUC(0-t) at 24 h [9]: 2520 ng·h/mL

Structure (SMILES): CN1CCN(Cc2ccccc2C(=O)/C=C/c2ccc(/C=C/C(=O)NO)cc2)CC1
- remaining at 0.5 h, 1 µM [1]: 4.2%
- remaining at 0.5 h, 1 µM [2]: 56%

Structure (SMILES): O=C(/C=C/c1cc(/C=C/C(=O)c2ccccc2)ccn1)NO
- remaining at 0.5 h, 1 µM [1]: 14%
- remaining at 0.5 h, 1 µM [2]: 16%

Structure (SMILES): O=C(/C=C/c1cccc(S(=O)(=O)Nc2ccccc2)c1)NO [BELINOSTAT]
- clearance [4]: 193 mL/min/kg
- Vdss (Mus musculus [5]): 5.03 L/kg
- AUC(0-inf) [6]: 431 ng·h/mL
- bioavailability [7]: 6.66%
- half-life [8]: 1.21 h

Structure (SMILES): CN1CCN(Cc2cccc(C(=O)/C=C/c3cccc(/C=C/C(=O)NO)n3)c2)CC1
- remaining at 0.5 h, 1 µM [1]: 40%
- remaining at 0.5 h, 1 µM [2]: 45%

Structure (SMILES): CN1CCN(c2cccc(C(=O)/C=C/c3cccc(/C=C/C(=O)NO)c3)c2)CC1
- remaining at 0.5 h, 1 µM [1]: 7.2%
- remaining at 0.5 h, 1 µM [2]: 55%

Structure (SMILES): CN1CCN(c2ccccc2C(=O)/C=C/c2ccc(/C=C/C(=O)NO)cc2)CC1
- clearance [4]: 119 mL/min/kg
- Vdss (Mus musculus [5]): 5.4 L/kg
- AUC(0-inf) [6]: 698 ng·h/mL
- remaining at 0.5 h, 1 µM [1]: 34%
- remaining at 0.5 h, 1 µM [2]: 38%
- bioavailability [7]: 18.1%
- half-life [8]: 2 h

Structure (SMILES): O=C(CCCCCCC(=O)Nc1ccccc1)NO [VORINOSTAT]
- clearance [4]: 127 mL/min/kg
- Vdss (Mus musculus [5]): 1.2 L/kg
- AUC(0-inf) [6]: 657 ng·h/mL
- half-life [3]: 0.467 h
- half-life (in vitro): 1 h
- LBF (Mus musculus [10]): 90 mL/min/kg
- bioavailability [7]: 12.1%
- half-life [8]: 0.5 h

Structure (SMILES): CN1CCN(Cc2ccccc2C(=O)/C=C/c2ccc(/C=C/C(=O)NO)nc2)CC1
- clearance [4]: 55.8 mL/min/kg
- Vdss (Mus musculus [5]): 11.7 L/kg
- AUC(0-inf) [6]: 1490 ng·h/mL
- remaining at 0.5 h, 1 µM [1]: 53%
- remaining at 0.5 h, 1 µM [2]: 93%
- bioavailability [7]: 4.5%
- half-life [8]: 5.55 h

Structure (SMILES): CN1CCN(c2cccc(C(=O)/C=C/c3cccc(/C=C/C(=O)NO)n3)c2)CC1
- clearance [4]: 55.3 mL/min/kg
- Vdss (Mus musculus [5]): 18.3 L/kg
- AUC(0-inf) [6]: 1510 ng·h/mL
- remaining at 0.5 h, 1 µM [1]: 29%
- remaining at 0.5 h, 1 µM [2]: 35%
- bioavailability [7]: 2%
- half-life [8]: 8.5 h

Structure (SMILES): CN1CCN(c2ccc(C(=O)/C=C/c3cccc(/C=C/C(=O)NO)c3)cc2)CC1
- remaining at 0.5 h, 1 µM [1]: 5.9%
- remaining at 0.5 h, 1 µM [2]: 40%

Structure (SMILES): CN1CCN(Cc2cccc(C(=O)/C=C/c3ccc(/C=C/C(=O)NO)cc3)c2)CC1
- remaining at 0.5 h, 1 µM [1]: 17%
- remaining at 0.5 h, 1 µM [2]: 23%

Structure (SMILES): CN1CCN(c2cccc(C(=O)/C=C/c3ccc(/C=C/C(=O)NO)nc3)c2)CC1
- remaining at 0.5 h, 1 µM [1]: 20%
- remaining at 0.5 h, 1 µM [2]: 41%

Structure (SMILES): CN1CCN(c2ccccc2C(=O)/C=C/c2ccc(/C=C/C(=O)NO)nc2)CC1
- clearance [4]: 59.7 mL/min/kg
- Vdss (Mus musculus [5]): 2.1 L/kg
- AUC(0-inf) [6]: 1400 ng·h/mL
- remaining at 0.5 h, 1 µM [1]: 61%
- remaining at 0.5 h, 1 µM [2]: 65%
- bioavailability [7]: 6.3%
- half-life [8]: 2.3 h

Structure (SMILES): CN1CCN(c2ccc(C(=O)/C=C/c3ccc(/C=C/C(=O)NO)cc3)cc2)CC1
- remaining at 0.5 h, 1 µM [1]: 9.1%
- remaining at 0.5 h, 1 µM [2]: 33%

Structure (SMILES): O=C(/C=C/c1ccc(/C=C/C(=O)c2ccccc2)cn1)NO
- remaining at 0.5 h, 1 µM [1]: 6%
- remaining at 0.5 h, 1 µM [2]: 14%

Structure (SMILES): CN1CCN(c2ccc(C(=O)/C=C/c3ccc(/C=C/C(=O)NO)nc3)cc2)CC1
- remaining at 0.5 h, 1 µM [1]: 3.8%
- remaining at 0.5 h, 1 µM [2]: 43%

Structure (SMILES): O=C(/C=C/c1cccc(/C=C/C(=O)c2ccccc2)n1)NO
- remaining at 0.5 h, 1 µM [1]: 11%
- remaining at 0.5 h, 1 µM [2]: 38%
